Measured values taken from ChEMBL document CHEMBL1140745, “Rationalizing the activities of diverse cholecystokinin 2 receptor antagonists using molecular field points” (J Med Chem, 2008).
Residues, ends and D or L forms follow the SMILES beside them. *: point of attachment. NHPhenethyl = c1ccc(CCN*)cc1; Boc = CC(C)(C)OC(=O)*

What was measured:
[1] = target: T1, Gastrin/cholecystokinin type B receptor (Rattus norvegicus) (UniProt P30553); conditions: Stomach
T1 sequence (whole entry): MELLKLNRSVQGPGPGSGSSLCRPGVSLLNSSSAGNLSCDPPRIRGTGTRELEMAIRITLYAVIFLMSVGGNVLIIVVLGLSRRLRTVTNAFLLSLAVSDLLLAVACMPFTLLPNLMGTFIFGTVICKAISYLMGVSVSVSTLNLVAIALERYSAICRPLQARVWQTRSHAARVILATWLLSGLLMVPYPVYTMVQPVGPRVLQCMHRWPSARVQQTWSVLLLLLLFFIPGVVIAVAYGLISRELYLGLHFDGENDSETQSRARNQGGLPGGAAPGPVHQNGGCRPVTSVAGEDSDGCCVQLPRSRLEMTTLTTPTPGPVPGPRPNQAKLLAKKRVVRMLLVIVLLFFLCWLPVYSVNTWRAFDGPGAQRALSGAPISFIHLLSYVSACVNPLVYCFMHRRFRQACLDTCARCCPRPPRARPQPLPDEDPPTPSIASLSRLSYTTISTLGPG

[2] = target: T2, Cholecystokinin receptor type A (Cavia porcellus, UniProt Q63931); test: Displacement of [125I]BH-CCK-8S from […] expressed in guinea pig pancreatic cells; format: cell-based
T2 sequence (Q63931 whole entry): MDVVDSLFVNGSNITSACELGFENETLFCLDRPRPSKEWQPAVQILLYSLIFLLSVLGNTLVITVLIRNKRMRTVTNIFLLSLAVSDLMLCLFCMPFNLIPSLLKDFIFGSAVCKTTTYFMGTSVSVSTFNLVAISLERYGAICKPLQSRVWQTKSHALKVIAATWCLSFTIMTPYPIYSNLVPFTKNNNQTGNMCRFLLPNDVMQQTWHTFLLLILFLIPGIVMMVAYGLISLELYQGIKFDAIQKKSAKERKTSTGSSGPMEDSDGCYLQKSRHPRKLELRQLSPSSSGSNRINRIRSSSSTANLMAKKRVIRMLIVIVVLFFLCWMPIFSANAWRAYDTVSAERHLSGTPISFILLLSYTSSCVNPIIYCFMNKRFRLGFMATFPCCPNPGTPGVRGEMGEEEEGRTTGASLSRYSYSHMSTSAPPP
In short: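 Radioligand competition binding on guinea pig pancreas cell homogenates, using 20 pM [125I]BH-CCK-8S as the tracer. Affinity is reported as pKi. Results come from at least three separate experiments.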

Row | Compound | pKb [1] | Ki [2] [nM]
1 | Cn1ccc2cc(C(=O)N[C@@H](Cc3ccccc3)C(=O)Nc3cc(C(=O)O)cc(C(=O)O)c3)c(C(=O)NCC34CC5CC(CC(C5)C3)C4)cc21 | 9.8 | 3980
2 | O=C(O)c1cc(NC(=O)[C@H](Cc2ccc(I)cc2)NC(=O)c2cc3cc[nH]c3cc2C(=O)NCC23CC4CC(CC(C4)C2)C3)cc(C(=O)O)c1 | 9.1 | 2000
3 | O=C(O)C1C2c3ccccc3C(c3ccccc32)C1C(=O)NCC12CC3CC(CC(C3)C1)C2 (stereo unspecified) | 5.6 | –
4 | O=C(O)c1cc(NC(=O)[C@H](Cc2ccccc2)NC(=O)C2C3c4ccccc4C(c4ccccc43)C2C(=O)NCC23CC4CC(CC(C4)C2)C3)cc(C(=O)O)c1 (stereo partly specified) | 8.3 | –
5 | Nc1cccc2cc(C(=O)NCC34CC5CC(CC(C5)C3)C4)c(C(=O)N[C@@H](Cc3ccccc3)C(=O)Nc3cc(C(=O)O)cc(C(=O)O)c3)cc12 | 8.2 | 2510
6 | Cc1cccc(NC(=O)N[C@@H]2N=C(c3ccccc3)c3ccccc3N(C)C2=O)c1 [L-365260] | 7.6 | 316
7 | O=C(O)c1cccc(NC(=O)c2nc(C3CCCCC3)[nH]c2COC23CC4CC(CC(C4)C2)C3)c1 | 9.1 | –
8 | Nc1cccc2cc(C(=O)N[C@@H](Cc3ccccc3)C(=O)Nc3cc(C(=O)O)cc(C(=O)O)c3)c(C(=O)NCC34CC5CC(CC(C5)C3)C4)cc12 | 9 | 2510
9 | CC(C)C[C@H](NC(=O)[C@H](Cc1c[nH]c2ccccc12)NC(=O)OC(C)(C)C)C(=O)N[C@@H](CC(=O)O)C(=O)NCCc1ccccc1 (Boc-Trp-Leu-Asp-NHPhenethyl) | 6.9 | 7940
10 | COc1ccc(CCNC(=O)[C@H](CC(=O)O)NC(=O)[C@H](Cc2ccc3ccccc3c2)NC(=O)[C@H](Cc2c[nH]c3ccccc23)NC(=O)OC(C)(C)C)cc1 | 5.4 | 63.1
11 | CC(=O)N1[C@H](CC23CC4CC(CC(C4)C2)C3)C(=O)N(Cc2ccccc2)c2ccccc2C(=O)C[C@H]1C(=O)NCC(=O)O | 6.8 | 7940
12 | O=C(O)c1cc(NC(=O)[C@H](Cc2ccccc2)NC(=O)c2cc3sccc3cc2C(=O)NCC23CC4CC(CC(C4)C2)C3)cc(C(=O)O)c1 | 9.4 | 794
13 | C[C@@H](NC(=O)C[C@@H]1CCCN1C(=O)C1C2c3ccccc3C(c3ccccc32)C1C(=O)NCC12CC3CC(CC(C3)C1)C2)C(=O)O (stereo partly specified) | 7.3 | 25100
14 | CN1C(=O)[C@H](NC(=O)Nc2cccc(-c3nnn[nH]3)c2)N=C(c2ccccc2)c2ccccc21 | 8.4 | 316
15 | O=C(O)c1cc(NC(=O)[C@H](Cc2ccccc2)NC(=O)c2cc3ccccc3cc2C(=O)NCC23CC4CC(CC(C4)C2)C3)cc(C(=O)O)c1 | 8.2 | –
16 | O=C(O)c1cc(NC(=O)[C@H](Cc2ccccc2)NC(=O)c2cc3cc[nH]c3cc2C(=O)NCC23CC4CC(CC(C4)C2)C3)cc(C(=O)O)c1 | 9.3 | –
17 | CNc1cccc(NC(=O)N[C@@H]2N=C(c3ccccn3)c3ccccc3N(CC(=O)C(C)(C)C)C2=O)c1 [NETAZEPIDE] | 9.9 | 398
18 | O=C(O)c1cc(NC(=O)[C@H](Cc2ccccc2)NC(=O)c2cc3cc[nH]c3cc2C(=O)NC2CCCCCC2)cc(C(=O)O)c1 | 9.3 | 3160
19 | C[C@](Cc1c[nH]c2ccccc12)(NC(=O)OC1[C@H]2C[C@@H]3C[C@@H](C[C@H]1C3)C2)C(=O)NC[C@H](NC(=O)CCC(=O)O)c1ccccc1 (stereo partly specified) [CI-988] | – | 631
20 | O=C1NN(C(=O)Nc2ccc(Br)cc2)[C@H](c2ccccc2)[C@H]1c1ccccc1 | 5.9 | 20000
21 | O=C(O)c1cccc(NC(=O)c2nc(-c3ccccc3)[nH]c2CC23CC4CC(CC(C4)C2)C3)c1 | 6.6 | 1260
